From ChEMBL document CHEMBL1141130, “A novel selective GABA(A) alpha1 receptor agonist displaying sedative and anxiolytic-like properties in rodents” (J Med Chem, 2005)

Legend:
Rattus norvegicus [1] = experiment: Duration of loss of the righting reflex induced by ethanol at a dose of 0.3 mg/Kg when given per oral; n=8; assay type: functional, Mus musculus
Rattus norvegicus [2] = experiment: Duration of loss of the righting reflex induced by ethanol at a dose of 1 mg/Kg when given per oral; n=12; assay type: functional, Mus musculus
[3] = Binding affinity for rat alpha2 beta2/3 gamma2 GABA-A/BzR receptor
Procedure, shortened: (§1)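 Recombinant rat αxβ2/3γ2 GABAA/benzodiazepine receptors expressed in HEK293 cells. Affinity measured by radioligand binding and reported as Ki. Values are means ± SEM from three independent experiments, each run in triplicate.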

Rattus norvegicus [4] = experiment: Duration of loss of the righting reflex induced by ethanol at a dose of 3 mg/Kg when given per oral; n=14; assay type: functional, Mus musculus
[5] = Binding affinity for rat alpha-5 beta2/3 gamma2 GABA-A/BzR receptor; procedure, shortened: as §1
Mus musculus [6] = experiment: Percent of mice not entering into the dark compartment in 120 s in 24 hr retention test at 0 hr treatment at a dose of 10 mg/Kg when given peroral […] avoidance test; n=10
Mus musculus [7] = experiment: Percent of mice not entering into the dark compartment in 120 s in 24 hr retention test at 0 hr treatment at a dose of 30 mg/Kg when given peroral […] avoidance test; n=10
Rattus norvegicus [8] = experiment: Duration of loss of the righting reflex induced by ethanol at a dose of 30 mg/Kg when given per oral; n=8; assay type: functional, Mus musculus
[9] = Binding affinity for rat alpha-1 beta2/3 gamma2 GABA A / BzR receptor; procedure, shortened: as §1
[10] = Binding affinity for rat alpha-3 beta2/3 gamma2 GABA-A/BzR receptor; procedure, shortened: as §1

Compound | Time (Rattus norvegicus [1]) | Time (Rattus norvegicus [2]) | Ki [3] | Time (Rattus norvegicus [4]) | Ki [5] | % (Mus musculus [6]) | % (Mus musculus [7]) | Time (Rattus norvegicus [8]) | Ki [9] | Ki [10]
CN1C(=O)CN=C(c2ccccc2)c2cc(Cl)ccc21 [DIAZEPAM] | 127.4 min | 129.3 min | 0.02 µM | 149.5 min | – | – | – | – | – | –
Cc1ccc(-c2nc3ccc(C)cn3c2CC(=O)N(C)C)cc1 [ZOLPIDEM] | – | – | – | – | > 10 µM | 50% | 70% | – | – | –
Cc1ccc(-c2nn3ccc(C)nc3c2CC(=O)N(C)C)cc1 | – | – | > 10 µM | – | > 10 µM | 40% | 50% | 104.9 min | 0.031 µM | > 10 µM
